Experimental data published in ChEMBL document CHEMBL1133515, “Hydrolytic stability versus ring size in lactams: implications for the development of lactam antibiotics and other serine protease inhibitors” (J Med Chem, 2000).

Key:
Format in all cases: ADME
[1] = Compound was evaluated for the second order hydrolysis rate constant
In short: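 Amides were reacted with NaOD in D2O under second-order conditions. Concentrations of amide and hydroxide were tracked over reaction time. k2 was taken from the gradient of a plot of the log of the lactam/hydroxide concentration ratio against time, using the second-order rate law with the starting amide and NaOD concentrations.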

[2] = Compound was evaluated for rate of hydrolysis expressed in hours at a pH of 12.; details: pH 12
In short: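 Deuterated phosphate buffer at pH 12 was made from 1 M K2DPO4 in D2O, with pH adjusted using 10 M KOD. Lactams were dissolved in it at 0.10 and 0.50 M. Hydrolysis was followed over time, and a rate constant per hour was derived.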

[3] = Compound was evaluated for rate of hydrolysis expressed in hours at a pH of 7.5; details: pH 7.5
In short: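 Pseudo-first-order hydrolysis was run in 0.33 M phosphate buffer at pH 7.5 in D2O, made by mixing Na2DPO4 and KD2PO4 solutions. The pH was checked potentiometrically. The rate constant was expressed per hour.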

k2 [1] | k [2] | k [3] | Structure (SMILES)
1.36e-07 M⁻¹ s⁻¹ | – | – | O=C1CCCCCCN1
0.000237 M⁻¹ s⁻¹ | 0.00103 h⁻¹ | – | O=C1CCN1
3.21e-06 M⁻¹ s⁻¹ | – | – | O=C1CCCCCN1 [CAPROLACTAM]
– | 2.3 h⁻¹ | 0.00337 h⁻¹ | CC1(C)S[C@@H]2[C@H](NC(=O)Cc3ccccc3)C(=O)N2[C@H]1C(=O)[O-].[K+] [PENICILLIN G POTASSIUM]
2.72e-07 M⁻¹ s⁻¹ | – | – | O=C1CCCCCCCN1
0.000121 M⁻¹ s⁻¹ | 0.000648 h⁻¹ | – | O=C1CCCCN1

Structure (SMILES) | k2 [1] | k [2] | k [3]
O=C1CCCN1 [2-PYRROLIDONE] | 5.59 M⁻¹ s⁻¹ | – | –
CNC(C)=O | 3.32e-06 M⁻¹ s⁻¹ | – | –
